The test system of test [1] is B16-F10. Nature of the test: Antiproliferative activity against mouse B16F10 cells after 48 hrs by MTT based ELISA assay. The test is classed as functional, cell-based. Conditions: B16-F10, 48 h. The method in brief:
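B16-F10 cells grown to log phase in RPMI 1640 with 10% FBS, seeded at 2 × 10⁴ cells/mL and incubated 24 h at 37 °C, 5% CO₂ before treatment. Read-out was absorbance at 570 nm after an overnight incubation at 37 °C. Three replicate wells per concentration, each assay run at least three times. IC50 reported.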

A short description of test [2]: Inhibition of bovine brain tubulin polymerization after 20 mins by turbidimetric analysis. Also on record: species or system Bos taurus. In short, it runs like this:
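Tubulin at 10 µM in glutamate buffer was preincubated with varying compound concentrations at 30 °C, then cooled to 0 °C. GTP was added, the mix moved to 0 °C cuvettes and warmed to 30 °C, and assembly was followed turbidimetrically.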

Test [3] has as its system B16-F10. Nature of the test: Cell cycle arrest in mouse B16F10 cells assessed as accumulation at G0/G1 phase at 1 ug/ml after 24 hrs by flow cytometry analysis (reference value: 48.57%). The test is classed as functional.
Test [4] has as its system B16-F10. Description: Cell cycle arrest in mouse B16F10 cells assessed as accumulation at G2/M phase at 5 ug/ml after 24 hrs by flow cytometry analysis (reference value: 17.03%). Format: functional.
The test system of test [5] is B16-F10. Nature of the test: Cell cycle arrest in mouse B16F10 cells assessed as accumulation at S phase at 5 ug/ml after 24 hrs by flow cytometry analysis (reference value: 9.40%). Format: functional.
Test [6] concerns B16-F10. Description: Cell cycle arrest in mouse B16F10 cells assessed as accumulation at G0/G1 phase at 5 ug/ml after 24 hrs by flow cytometry analysis (reference value: 48.57%). Format: functional.
The test system of test [7] is B16-F10. Description: Cell cycle arrest in mouse B16F10 cells assessed as accumulation at S phase at 1 ug/ml after 24 hrs by flow cytometry analysis (reference value: 9.40%). The test is classed as functional.
Test [8] has as its system B16-F10. Description: Cell cycle arrest in mouse B16F10 cells assessed as accumulation at G2/M phase at 1 ug/ml after 24 hrs by flow cytometry analysis (reference value: 17.03%). The test is classed as functional.

≈ marks a conversion by molar mass, not a printed value.

With `Cc1ccc(S(=O)(=O)NC(=O)/C=C/c2ccc(N(C)C)cc2)cc1`, the results for the IC50 (in the test on B16-F10 [1]; in test [2]) were 4.3 µg/mL (≈ 12.5 µM) and 37 µg/mL (≈ 107 µM), respectively.
Taken in the same sequence, the figures for `O=C(/C=C/c1ccc(Br)cc1)NS(=O)(=O)c1ccc(Br)cc1` were 5.1 µg/mL (≈ 11.5 µM) and 53 µg/mL (≈ 119 µM).
In the same order, the values of `COc1ccc(/C=C/C(=O)NS(=O)(=O)c2ccccc2)cc1` are 13.2 µg/mL (≈ 41.6 µM) and 160 µg/mL (≈ 504 µM).
In the same order, the values of `COc1ccc(/C=C/C(=O)NS(=O)(=O)c2ccc(F)cc2)cc1` are 5.1 µg/mL (≈ 15.2 µM) and 45 µg/mL (≈ 134 µM).
Consider `COc1ccc(/C=C/C(=O)NS(=O)(=O)c2ccc(Br)cc2)cc1`, for which the IC50 in the test on B16-F10 [1] came to 5.8 µg/mL (≈ 14.6 µM); in test [2], 53 µg/mL (≈ 134 µM).
In the same order, the values of `O=C(/C=C/c1ccc(Cl)cc1)NS(=O)(=O)c1ccc(Br)cc1` are 2.8 µg/mL (≈ 6.99 µM) and 10.8 µg/mL (≈ 27 µM).
With `O=C(/C=C/c1ccc(Cl)cc1)NS(=O)(=O)c1ccc(Cl)cc1`, the IC50 with B16-F10 [1] was 2.5 µg/mL (≈ 7.02 µM); in test [2] it was 9.3 µg/mL (≈ 26.1 µM).
Taken in the same sequence, the figures for `O=C(/C=C/c1ccc(F)cc1)NS(=O)(=O)c1ccc(Br)cc1` were 2.8 µg/mL (≈ 7.29 µM) and 14.7 µg/mL (≈ 38.3 µM).
In the same order, the values of `O=C(/C=C/c1ccc(Cl)cc1)NS(=O)(=O)c1ccccc1` are 2.2 µg/mL (≈ 6.84 µM) and 15.3 µg/mL (≈ 47.5 µM).
Turning to `O=C(/C=C/c1ccc(Cl)cc1)NS(=O)(=O)c1ccc(F)cc1`, the IC50 in the test on B16-F10 [1] amounted to 2 µg/mL (≈ 5.89 µM); in test [2], 8.9 µg/mL (≈ 26.2 µM).
In the same order, the values of `Cc1ccc(S(=O)(=O)NC(=O)/C=C/c2ccc(Cl)cc2)cc1` are 4.6 µg/mL (≈ 13.7 µM) and 30 µg/mL (≈ 89.3 µM).
For the compound `O=C(/C=C/c1ccccc1)NS(=O)(=O)c1ccccc1`, the IC50 in the test on B16-F10 [1] is 3.5 µg/mL (≈ 12.2 µM); in test [2], 37 µg/mL (≈ 129 µM).
In the same order, the values of `Cc1ccc(S(=O)(=O)NC(=O)/C=C/c2ccccc2)cc1` are 13.8 µg/mL (≈ 45.8 µM) and 152 µg/mL (≈ 504 µM).
In the same order, the values of `O=C(/C=C/c1ccccc1)NS(=O)(=O)c1ccc(F)cc1` are 2.1 µg/mL (≈ 6.88 µM) and 4.5 µg/mL (≈ 14.7 µM).
Consider `O=C(/C=C/c1ccccc1)NS(=O)(=O)c1ccc(Cl)cc1`, for which the IC50 with B16-F10 [1] worked out at 2.2 µg/mL (≈ 6.84 µM); in test [2], 14.8 µg/mL (≈ 46 µM).
Regarding `O=C(/C=C/c1ccccc1)NS(=O)(=O)c1ccc(Br)cc1`, the IC50 in the test on B16-F10 [1] came out at 3.9 µg/mL (≈ 10.6 µM); in test [2], 63 µg/mL (≈ 172 µM).
In the case of `O=C(/C=C/c1ccc(F)cc1)NS(=O)(=O)c1ccccc1`, the IC50 with B16-F10 [1] amounted to 2.1 µg/mL (≈ 6.88 µM); in test [2], 4.5 µg/mL (≈ 14.7 µM).
Taken in the same sequence, the figures for `Cc1ccc(S(=O)(=O)NC(=O)/C=C/c2ccc(F)cc2)cc1` were 4.8 µg/mL (≈ 15 µM) and 40 µg/mL (≈ 125 µM).
With `O=C(/C=C/c1ccc(F)cc1)NS(=O)(=O)c1ccc(F)cc1`, the Activity in the test on B16-F10 [3] came to 26.7%; in the test on B16-F10 [4] it was 49%; in the test with B16-F10 [5], 4.22%; with B16-F10 [6], 5.65%; in the test with B16-F10 [7], 9.08%; in the test with B16-F10 [8], 30.21%. Besides, the IC50 stood at 0.8 µg/mL (≈ 2.47 µM) in the test on B16-F10 [1] and 2.4 µg/mL (≈ 7.42 µM) in test [2].
In the case of `O=C(/C=C/c1ccc(F)cc1)NS(=O)(=O)c1ccc(Cl)cc1`, the IC50 in the test on B16-F10 [1] is 2.6 µg/mL (≈ 7.65 µM); in test [2], 4.5 µg/mL (≈ 13.2 µM).
Taken in the same sequence, the figures for `O=C(/C=C/c1ccc(Br)cc1)NS(=O)(=O)c1ccccc1` were 3.9 µg/mL (≈ 10.6 µM) and 74 µg/mL (≈ 202 µM).
In the case of `Cc1ccc(S(=O)(=O)NC(=O)/C=C/c2ccc(Br)cc2)cc1`, the IC50 was 12.1 µg/mL (≈ 31.8 µM) with B16-F10 [1] and 137 µg/mL (≈ 360 µM) in test [2].
Taken in the same sequence, the figures for `O=C(/C=C/c1ccc(Br)cc1)NS(=O)(=O)c1ccc(F)cc1` were 1.2 µg/mL (≈ 3.12 µM) and 3.8 µg/mL (≈ 9.89 µM).
Turning to `O=C(/C=C/c1ccc(Br)cc1)NS(=O)(=O)c1ccc(Cl)cc1`, the IC50 in the test on B16-F10 [1] stood at 5.2 µg/mL (≈ 13 µM); in test [2], 55 µg/mL (≈ 137 µM).
Consider `COc1ccc(/C=C/C(=O)NS(=O)(=O)c2ccc(C)cc2)cc1`, for which the IC50 amounted to 12.2 µg/mL (≈ 36.8 µM) in the test with B16-F10 [1] and 146 µg/mL (≈ 441 µM) in test [2].
Turning to `COc1ccc(/C=C/C(=O)NS(=O)(=O)c2ccc(Cl)cc2)cc1`, the results for the IC50 (in the test with B16-F10 [1]; in test [2]) were 5.3 µg/mL (≈ 15.1 µM) and 52 µg/mL (≈ 148 µM), respectively.
In the same order, the values of `CN(C)c1ccc(/C=C/C(=O)NS(=O)(=O)c2ccccc2)cc1` are 2.3 µg/mL (≈ 6.96 µM) and 26 µg/mL (≈ 78.7 µM).
In the same order, the values of `CN(C)c1ccc(/C=C/C(=O)NS(=O)(=O)c2ccc(F)cc2)cc1` are 2.3 µg/mL (≈ 6.6 µM) and 10 µg/mL (≈ 28.7 µM).
In the same order, the values of `CN(C)c1ccc(/C=C/C(=O)NS(=O)(=O)c2ccc(Cl)cc2)cc1` are 2.8 µg/mL (≈ 7.67 µM) and 14 µg/mL (≈ 38.4 µM).
Take `CN(C)c1ccc(/C=C/C(=O)NS(=O)(=O)c2ccc(Br)cc2)cc1`: the IC50 with B16-F10 [1] amounted to 4.2 µg/mL (≈ 10.3 µM); in test [2], 34 µg/mL (≈ 83.1 µM).
Take `O=C(/C=C/c1ccc([N+](=O)[O-])cc1)NS(=O)(=O)c1ccccc1`: the IC50 was found to be 4.8 µg/mL (≈ 14.4 µM) in the test with B16-F10 [1] and 50 µg/mL (≈ 150 µM) in test [2].
In the same order, the values of `Cc1ccc(S(=O)(=O)NC(=O)/C=C/c2ccc([N+](=O)[O-])cc2)cc1` are 13.5 µg/mL (≈ 39 µM) and 151 µg/mL (≈ 436 µM).
Taken in the same sequence, the figures for `O=C(/C=C/c1ccc([N+](=O)[O-])cc1)NS(=O)(=O)c1ccc(F)cc1` were 2.2 µg/mL (≈ 6.28 µM) and 6.3 µg/mL (≈ 18 µM).
Taken in the same sequence, the figures for `O=C(/C=C/c1ccc([N+](=O)[O-])cc1)NS(=O)(=O)c1ccc(Cl)cc1` were 13.7 µg/mL (≈ 37.4 µM) and 134 µg/mL (≈ 365 µM).
On to `O=C(/C=C/c1ccc([N+](=O)[O-])cc1)NS(=O)(=O)c1ccc(Br)cc1`, for which the IC50 was found to be 13.9 µg/mL (≈ 33.8 µM) in the test with B16-F10 [1] and 163 µg/mL (≈ 396 µM) in test [2].
In the same order, the values of `O=C(/C=C/c1ccccc1[N+](=O)[O-])NS(=O)(=O)c1ccccc1` are 6 µg/mL (≈ 18.1 µM) and 74 µg/mL (≈ 223 µM).
For `Cc1ccc(S(=O)(=O)NC(=O)/C=C/c2ccccc2[N+](=O)[O-])cc1`, the figures for the IC50 (with B16-F10 [1]; in test [2]) were 10.3 µg/mL (≈ 29.7 µM) and 102 µg/mL (≈ 294 µM), respectively.
Take `O=C(/C=C/c1ccccc1[N+](=O)[O-])NS(=O)(=O)c1ccc(F)cc1`: the IC50 in the test on B16-F10 [1] was 6 µg/mL (≈ 17.1 µM); in test [2] it was 69 µg/mL (≈ 197 µM).
`O=C(/C=C/c1ccccc1[N+](=O)[O-])NS(=O)(=O)c1ccc(Cl)cc1`: the results for the IC50 (in the test with B16-F10 [1]; in test [2]) were 6.6 µg/mL (≈ 18 µM) and 78 µg/mL (≈ 213 µM), respectively.
Taken in the same sequence, the figures for `O=C(/C=C/c1ccccc1[N+](=O)[O-])NS(=O)(=O)c1ccc(Br)cc1` were 12.6 µg/mL (≈ 30.6 µM) and 134 µg/mL (≈ 326 µM).
For the compound `COc1cc2c(c(OC)c1OC)-c1ccc(OC)c(=O)cc1[C@@H](NC(C)=O)CC2` [COLCHICINE], the Activity turned out to be 1.58% with B16-F10 [3], 1.3% in the test with B16-F10 [7] and 61.11% with B16-F10 [8].
`COc1ccc(/C=C\c2cc(OC)c(OC)c(OC)c2)cc1O` [COMBRETASTATIN A4] yielded an IC50 in test [2] of 0.7 µg/mL (≈ 2.21 µM).

The record behind these values is ChEMBL document CHEMBL1811765, “Synthesis, biological evaluation, and molecular modeling of cinnamic acyl sulfonamide derivatives as novel antitubulin agents” (Bioorg Med Chem, 2011).
